The results in this text go back to ChEMBL document CHEMBL1152597, “Push-pull benzothiazole derivatives as probes for detecting beta-amyloid plaques in Alzheimer's brains” (Bioorg Med Chem, 2009).

Activity calls are given as the source filed them. The rule behind the calls is not given here.

For assay [1], the species on record is Mus musculus. The assay is described as follows: Binding affinity to beta-amyloid plaques in wild type mouse assessed as accumulation in brain by thioflavin S staining. It counts as tissue-based. The gist of the method: (§1)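 Tg2576 (female, 27-month-old) and wild-type (female, 27-month-old) mouse brains were cut into 10 µm serial sections. Sections were incubated 10 min with probe in 50% EtOH, washed twice for 1 min in 50% EtOH and examined by fluorescence microscopy. Serial sections were counterstained with thioflavin S to confirm plaques.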

Assay [2] deals with Amyloid-beta precursor protein (Homo sapiens) (UniProt P05067). Nature of the assay: Binding affinity to beta-amyloid plaques in Alzheimer's disease patient temporal cortex by immunohistochemical staining. It counts as tissue-based. The gist of the method:
(§2)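 Probe staining was done on 5 µm sections of temporal cortex from AD brain and from adult normal brain, read by fluorescence microscopy. Serial sections were immunostained with anti-Aβ antibodies to compare the plaque staining pattern.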

The target is the same in assay [3]. The assay is described as follows: Binding affinity to beta-amyloid plaques in normal patient brain section by immunohistochemical staining. The gist of the method:
as §2

For assay [4], the species on record is Mus musculus. Nature of the assay: Binding affinity to beta-amyloid plaques in Alzheimer's disease Tg2576 mouse brain by thioflavin S staining. It counts as tissue-based. The gist of the method:
as §1

Assay [5] is described as follows: Inhibition of amyloid beta (1-42) aggregation by thioflavin T competition binding experiment.

Sequence of Amyloid-beta precursor protein (Homo sapiens) (P05067 whole entry): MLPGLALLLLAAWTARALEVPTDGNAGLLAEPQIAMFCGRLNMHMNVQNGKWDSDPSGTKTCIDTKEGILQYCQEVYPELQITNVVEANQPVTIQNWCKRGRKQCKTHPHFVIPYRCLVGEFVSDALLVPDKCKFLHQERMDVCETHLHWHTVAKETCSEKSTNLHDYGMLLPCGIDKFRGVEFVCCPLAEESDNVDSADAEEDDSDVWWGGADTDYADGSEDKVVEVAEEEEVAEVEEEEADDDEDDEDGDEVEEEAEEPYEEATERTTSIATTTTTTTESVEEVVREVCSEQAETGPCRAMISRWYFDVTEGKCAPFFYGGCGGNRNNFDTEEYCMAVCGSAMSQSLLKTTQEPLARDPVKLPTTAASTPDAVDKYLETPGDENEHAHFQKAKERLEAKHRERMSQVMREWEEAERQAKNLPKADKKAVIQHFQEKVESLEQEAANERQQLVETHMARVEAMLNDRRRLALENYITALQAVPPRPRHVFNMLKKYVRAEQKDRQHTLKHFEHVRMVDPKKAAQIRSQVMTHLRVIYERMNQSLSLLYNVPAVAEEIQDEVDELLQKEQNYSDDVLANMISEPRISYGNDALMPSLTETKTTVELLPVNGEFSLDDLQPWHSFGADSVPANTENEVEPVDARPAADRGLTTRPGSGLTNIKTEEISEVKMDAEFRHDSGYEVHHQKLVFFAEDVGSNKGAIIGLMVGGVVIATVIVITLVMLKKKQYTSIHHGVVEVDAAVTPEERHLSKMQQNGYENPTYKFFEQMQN

Regarding `CN(C)c1ccc2nc(C=C(C#N)C#N)sc2c1`, the result (in the assay listed under Mus musculus [1]; in assay [3]) was inactive. Also, the result (in assay [2]; in the assay listed under Mus musculus [4]) was Active. Besides, in assay [5], the IC50 is 120 nM.
In assay [5], `[11CH3]Nc1ccc(-c2nc3ccc(O)cc3s2)cc1` [PITTSBURGH COMPOUND B] came in with an IC50 of 670 nM.
For `CN(C)c1ccc2nc(/C=C/c3ccc(C=C(C#N)C#N)cc3)sc2c1`, the outcome (in the assay listed under Mus musculus [1]; in assay [3]) was inactive. For the same molecule, the result (in assay [2]; in the assay listed under Mus musculus [4]) was Active. Moreover, in assay [5], the half-inhibitory concentration (IC50) turned out to be 110 nM.

As usually defined, the IC50 is the point on the concentration scale where inhibition reaches its midpoint.
